Screens from PubChem.
Sampled rows, rich in hits. Any-hit rate of the full collection: about 1.2%.
HKDC1 inhibitor: blocks human hexokinase HKDC1 activity; Q2TB90; recombinant HKDC1, G6PDH/diaphorase resazurin coupled fluorescence; inhibition, % at 20 µM; hit rate 0.16% among 340,000;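 active = inhibition above about 35% when tested at 20 µM, limit read from the data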;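 also: plate controls were DMSO wells with enzyme for no effect and DMSO wells lacking enzyme for full effect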
Target sequence (Q2TB90 whole entry, looked up): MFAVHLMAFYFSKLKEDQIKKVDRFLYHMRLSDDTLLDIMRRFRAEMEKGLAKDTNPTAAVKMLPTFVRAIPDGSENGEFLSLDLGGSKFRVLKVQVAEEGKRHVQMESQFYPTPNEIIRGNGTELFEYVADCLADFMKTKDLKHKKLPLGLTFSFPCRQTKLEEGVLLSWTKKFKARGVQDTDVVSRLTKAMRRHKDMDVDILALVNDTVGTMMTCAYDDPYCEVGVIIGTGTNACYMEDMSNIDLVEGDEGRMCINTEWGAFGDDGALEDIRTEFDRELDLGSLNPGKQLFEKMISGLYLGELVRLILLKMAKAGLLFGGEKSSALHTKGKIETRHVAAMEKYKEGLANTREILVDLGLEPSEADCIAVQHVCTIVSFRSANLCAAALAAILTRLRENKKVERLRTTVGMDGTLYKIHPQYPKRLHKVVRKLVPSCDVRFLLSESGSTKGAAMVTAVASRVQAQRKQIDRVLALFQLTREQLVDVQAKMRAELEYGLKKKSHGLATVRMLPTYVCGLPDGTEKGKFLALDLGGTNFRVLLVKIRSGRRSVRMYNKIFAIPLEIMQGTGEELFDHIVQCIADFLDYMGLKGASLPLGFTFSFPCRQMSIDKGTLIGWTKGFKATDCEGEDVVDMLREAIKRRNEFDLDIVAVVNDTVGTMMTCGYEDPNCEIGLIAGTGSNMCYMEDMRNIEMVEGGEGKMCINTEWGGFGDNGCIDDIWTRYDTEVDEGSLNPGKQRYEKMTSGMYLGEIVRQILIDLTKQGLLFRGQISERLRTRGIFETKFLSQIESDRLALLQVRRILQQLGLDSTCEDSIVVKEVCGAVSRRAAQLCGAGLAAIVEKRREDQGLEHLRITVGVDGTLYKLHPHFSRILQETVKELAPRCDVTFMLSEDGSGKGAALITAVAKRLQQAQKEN
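Incubation: 90 min at room temperature in dark / Material: recombinant HKDC1 (HK5) hexokinase enzyme, produced in-house / Quantity: enzyme 5 µg/mL final / Compound: one dose of 20 µM, 1% DMSO / Reagent: glucose and ATP substrates / Buffer or medium: Tris pH 8.0 buffer with MgCl2, Tween-20, BSA, BME / Technique: resorufin fluorescence at 613 nm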
Diaphorase act: diaphorase activation or chemical reduction counter-screen | Diaphorase/resazurin coupled assay, resorufin fluorescence, 16 min; active compounds read high; 1 = vehicle wells, 0 = NADH-free wells | activation factor at 20 µM | hit rate 0.005% among 190,000;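 active = diaphorase activity raised at least twofold by the compound at 20 µM; inactive = activation factor below 2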
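Material: purified diaphorase enzyme from Clostridium kluyveri / Medium: HEPES pH 7.4 buffer with MgCl2 and Tween 20 / Schedule: enzyme reaction of 16 min at room temperature / Measured by: resorufin fluorescence, excitation 544 nm, emission 590 nm / Evaluation: rise in resorufin formation, marking diaphorase activation or chemical reduction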
PfGluPho inh: PfG6PD (Plasmodium falciparum) enzyme inhibition. PfGluPho enzyme, NADPH resazurin-diaphorase fluorescence. inhibition, % at 20 µM. AID 504690. hit rate 0.78% among 350,000;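 active = inhibition reaching at least a set limit at 20 µM in the primary screen, cut at about 59% in these data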;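 also: 0% = DMSO wells with substrate and 100% = DMSO wells lacking glucose-6-phosphate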
Diaph inh CS: counter-screen for diaphorase-based assays: diaphorase inhibitors and chemical oxidizers. diaphorase resazurin-to-resorufin fluorescence, NADH, 16 min; bacterial (C. kluyveri) enzyme, not human. inhibition, % at 20 µM. hit rate 0.69% among 190,000. AID 1217;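 active = primary screen inhibition at 20 µM above a set limit, cut at about 50% in these data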;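 also: plate controls were DMSO with full reaction for no effect and wells lacking NADH for full effect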
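System: Diaphorase enzyme from Clostridium kluyveri | Amount: Enzyme working solution with 0.14 U/mL diaphorase | Benchmarks: No-NADH positive control and DMSO neutral control | Signal: Fluorescence of resorufin formed from resazurin, Ex 544/Em 590 nm | Schedule: 16-min room-temperature incubation before reading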
G6PDH counter: L. mesenteroides G6PDH inhibition counter-screen; Purified L. mesenteroides G6PDH, diaphorase/resazurin coupled fluorescence, 45 min; inhibition, % at 5 µM; hit rate 0.12% among 200,000; AID 1020; in the data active = inhibition above about 50%
PfG6PD confirm: PfG6PD inhibition, single-dose confirmed | shares compounds with PfGluPho inh | recombinant PfGluPho, NADPH-diaphorase-resazurin fluorescence | inhibition, % at 20 µM | hit rate 34% among 2,400;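 active = inhibition of at least 50% at 20 µM in any single replicate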;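 also: 0% = DMSO with substrate and 100% = DMSO lacking glucose-6-phosphate substrate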
Diaphorase 10uM: counter-screen for P. falciparum G6PD inhibitors: diaphorase inhibitors, oxidizers | shares compounds with PfGluPho inh | diaphorase-coupled resazurin reduction, fluorescence, NADPH 10 uM | inhibition, % at 20 µM | hit rate 39% among 820;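 active = average inhibition reaching 50% or more with the compound at 20 µM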;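 also: resorufin red fluorescence formed as diaphorase reduces resazurin using NADPH; 0% = DMSO with enzyme and 100% = DMSO without enzyme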
Diaph ctr 30uM: diaphorase inhibition or oxidation at 30 uM NADPH | Diaphorase/resazurin coupled assay, resorufin fluorescence | shares compounds with PfGluPho inh | hit rate 29% among 820 | inhibition, % at 20 µM;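 active = inhibition averaging 50% or more, tested at 20 µM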;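 also: 0% = DMSO with enzyme and 100% = DMSO wells lacking diaphorase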
Starred values were filed as active, the others as inactive; . = no result shown.

SMILES | HKDC1 inhibitor | Diaphorase act | PfGluPho inh | Diaph inh CS | G6PDH counter | PfG6PD confirm | others
c1ccc(-c2nnc(-c3ccccc3)nn2)cc1 | -7 | . | -5 | . | . | .
CC(SCc1ccccc1)C(=O)N/N=C/c1ccc2c(c1)OCO2 (configuration not stated) | 8 | 0.9 | 20 | 8 | -5 | .
N#Cc1c(N)n(-c2ccc(N)cc2)c2nc3ccccc3nc12 | 6 | . | -15 | . | . | .
Cc1cc(C)c2sc(NC(=O)C3=COCCO3)nc2c1 | 4 | . | 75* | . | . | 47* | Diaphorase 10uM=30;Diaph ctr 30uM=21
CCOC(=O)C1CC(=NO)c2ccc(OC)c(OC)c2C1 (configuration not stated) | . | . | 31 | . | . | .
O=C(CCC(=O)Nc1ccc(F)cc1)N/N=C/c1cccc(Br)c1 | 6 | . | 113* | . | . | 75* | Diaphorase 10uM=66*;Diaph ctr 30uM=59*
S=c1cnc2ccccc2[nH]1 | -13 | 0.9 | 64* | 9 | 10 | 4
CCCCNc1c(-c2cccc(-c3ccc(OC)cc3)c2)nc2ccc(C)cn12 | 1 | . | 54 | . | . | .
CCNC(=O)Nc1cc(S(=O)(=O)Nc2ccc(OC)cc2)ccc1N1CCOCC1 | -7 | . | -16 | . | . | .
COc1cccc(NC(=O)C(OC(=O)c2ccccc2NS(=O)(=O)c2cccs2)c2ccccc2)c1 (configuration not stated) | -3 | 0.9 | 75* | 12 | -10 | 32
Cc1ccc(N2CSC3=C(C#N)C(c4cccs4)CC(=O)N3C2)cc1 (configuration not stated) | 15 | 0.5 | 70* | 46 | 22 | 32
COc1ccc([N+](=O)[O-])cc1NC(=O)c1ccc(Br)s1 | -1 | 1.1 | -14 | -9 | -1 | .
N#Cc1ccc(CN2C=NS(=O)(=O)c3ccccc32)cc1 | -3 | . | 20 | . | . | .
COC(=O)[C@H](CCSC)NC(=O)c1cc2c(cn1)[nH]c1ccccc12 | -14 | . | 80* | . | . | 57* | Diaphorase 10uM=-10;Diaph ctr 30uM=-7
Cc1cc(C)c2nc3sc(C(=O)N4CCOCC4)c(N)c3cc2c1 | -2 | . | 65* | . | . | 24
O=C(NCc1ccco1)c1ccc(Cl)c(S(=O)(=O)N2CCCC2)c1 | 3 | . | 19 | . | . | .
C[C@H]1CN([C@@H](C)CO)C(=O)c2cc(C#Cc3ccccn3)cnc2O[C@@H]1CN(C)Cc1ccccc1 | . | . | 0 | . | . | .
COC(=O)c1cc2ccccc2c(-c2c(OC)c(C(=O)OC)cc3ccccc23)c1OC | 5 | 0.7 | 89* | 29 | 6 | 33
NC1=C(Cl)C(=O)c2ccccc2C1=O | -16 | . | -94 | . | . | .
C[C@@H]1CN([C@H](C)CO)C(=O)CCCn2nncc2CO[C@H]1CN(C)Cc1ccc2cccnc2c1 | . | . | -1 | . | . | .
CC[n+]1c(/C=C2\C=C(C)CC(C)C2)sc2ccccc21 (configuration not stated) | 10 | 0.8 | 49 | 15 | 3 | .
CCOC(=O)c1cnc2ccc(C(=O)OC)cc2c1NCCN1CCOCC1 | 1 | 1 | 71* | 3 | 2 | 16
O=S(=O)(Nc1cc(Sc2cccc3cccnc23)c(O)c2ccccc12)c1ccccc1 | . | 0.7 | . | 31 | 20 | .
CCC[C@H]1NC(=O)[C@H](C)N(C)C(=O)C(C)(C)C(=O)C(C)NC(=O)[C@H](Cc2ccc(OC)cc2)N(C)C(=O)[C@H](C(C)C)N(C)C(=O)CNC(=O)[C@H](CC(C)C)N(C)C(=O)CNC(=O)[C@H]([C@@H](C)CC)OC(=O)[C@H]1C (some centres not stated) | 4 | . | 29 | . | . | .
COc1cc(NS(=O)(=O)c2cc3[nH]c(=O)c(=O)[nH]c3cc2C)cc(OC)c1OC | 17 | . | 63* | . | . | 0
SMILES | HKDC1 inhibitor | Diaphorase act | PfGluPho inh | Diaph inh CS | G6PDH counter | PfG6PD confirm | others
COc1ccc2c(c1)c(C(=O)N/N=C/c1cccc(Br)c1)c(C)n2C | 9 | . | 115* | . | . | 87* | Diaphorase 10uM=88*;Diaph ctr 30uM=65*
CC(Sc1nc(N)cc(=O)[nH]1)C(=O)Nc1ccc(N2CCOCC2)cc1 (configuration not stated) | . | . | 13 | . | . | .
Cc1onc(-c2ccccc2)c1C(=O)NC(=S)NNC(=O)c1ccc(O)cc1O | -40 | 0.7 | -42 | 26 | -6 | .
O=C(Nc1ccc(N2CCCCC2)c(Cl)c1)c1ccc(N2CCOCC2)c([N+](=O)[O-])c1 | 1 | 1 | 19 | 3 | 9 | .
N#Cc1ccccc1Sc1ccccc1N | 5 | 0.8 | 2 | 15 | 4 | .
C=CCC1(CC=C)CCCN1C(=O)c1ccc2oc(CCCC)nc2c1 | . | . | 0 | . | . | .
COc1ccc(CCn2c(NN)nc3c2c(=O)[nH]c(=O)n3C)cc1 | 3 | . | 103* | . | . | 88* | Diaphorase 10uM=-6;Diaph ctr 30uM=-2
O=C(Cn1sc2ccccc2c1=O)Nc1ccc(F)cc1 | . | . | 125* | . | . | 106* | Diaphorase 10uM=-13;Diaph ctr 30uM=15
CC(C)(C)c1ccc(C(=O)Nc2ccc(F)cc2)s1 | 3 | . | 86* | . | . | 7
COC(=O)CCCC1=CC2=CC(=O)C(C)(OC(=O)c3cccs3)C(=O)C2=CN1C1CC1 (configuration not stated) | 15 | . | 62* | . | . | 6
Cc1cc(NC(=O)CN2CCN(c3ccc(O)cc3)CC2)no1 | -1 | 0.7 | 68* | 31 | 11 | 36
CCOc1ccc(S(=O)(=O)NCc2ccccc2Cl)cc1C(N)=O | 1 | 1.2 | 75* | -22 | 9 | 32
O=c1[nH]cc(S(=O)(=O)N2CCN(c3ccc(F)cc3)CC2)c(=O)[nH]1 | . | . | -7 | . | . | .
COC1CC(C)C(OC)c2cc(O)cc(c2O)NC(=O)C(C)=CC=CC(C)C(OC(N)=O)C(C)=CC(C)C1OC (configuration not stated) | 17 | . | 105* | . | . | 106* | Diaphorase 10uM=82*;Diaph ctr 30uM=82*
COc1ccc(NC(=S)N(CCC(C)C)C2CCN(C(C)C)CC2)cc1Cl | -4 | . | 69* | . | . | 83* | Diaphorase 10uM=-13;Diaph ctr 30uM=-14
CN(C1CCCCC1)S(=O)(=O)c1ccc(=S)[nH]c1 | -4 | . | 61* | . | . | 17
Nc1nc(SCCO)[nH]c(=O)c1NC(=O)c1ccco1 | -7 | . | -5 | . | . | .
CCCCOc1cc(NCc2ccccc2)c2ncn(C(C)C)c2c1 | 18 | . | 73* | . | . | 31
COc1cccc(-c2nc(CN3CCN(C(=O)c4ccco4)CC3)c(C)o2)c1OC | . | . | 14 | . | . | .
